From PubChem
CXCR6 inh: CXCR6 (human) receptor inhibition; O00574; inhibition, % at 20 µM; actives 0.36% (n = 360,000); CHO-K1 PathHunter CXCR6 beta-arrestin, luminescence; in the data active = inhibition above about 34%, passing the limit was not always enough;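 note: antagonist mode with CXCL16 agonist at 10 nM final; 0% = 10 nM CXCL16 with DMSO and 100% = unstimulated wells without agonist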
APJ ag: APJ receptor agonism. actives 0.11% (n = 330,000). CHO-K1 APJ PathHunter beta-arrestin, luminescence; 0% DMSO wells, 100% apelin. AID 2520. activation, % at 20 µM;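 active = activation more than six SD over the plate average, tested at 20 µM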;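 note: 0% = DMSO alone and 100% = apelin-13 at 10 nM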
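Test system: CHO-K1 APJ beta-arrestin complementation cell line. Amount: cell density 1000 per well. Controls: DMSO negative, 10 nM Apelin-13 positive. Signal: luminescent beta-gal fragment complementation, chemiluminescent substrate. Read-out basis: agonist-driven arrestin binding to APJ. Timing: compound stimulation 90 min at 25 °C, detection 60 min.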
APJ antag: APJ receptor antagonism; CHO-K1 APJ beta-arrestin complementation, luminescence; inhibition, % at 20 µM; actives 0.32% (n = 330,000); AID 2521;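 active = inhibition above about 40% at 20 µM, limit read from the data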;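 note: cells challenged with 10 nM apelin-13 agonist together with compound; plate controls were apelin-13 plus DMSO wells for no effect and DMSO wells lacking apelin-13 for full effect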
EBI2 block: EBI2 (human) antagonism; P32249; EBI2 beta-arrestin recruitment, luminescence, 7a,25-OHC stimulated; inhibition, % at 5 µM; actives 0.81% (n = 360,000); AID 651636; in the data active = inhibition above about 38%;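 note: enzyme fragment complementation signal reports receptor beta-arrestin coupling in cells; 0% = agonist plus DMSO wells and 100% = wells without agonist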
CCR6 antagonist: antagonists of human CCR6 receptor | P51684 | CHO-K1 CCR6 PathHunter beta-arrestin, luminescence, CCL20-stimulated | inhibition, % at 20 µM | actives 0.49% (n = 340,000) | AID 493098;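 active = compounds whose inhibition of the agonist-driven luminescence signal at 20 µM reaches about 50%, limit read from the data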;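 note: cells stimulated with CCL20 at 14 nM final; plate controls were DMSO with CCL20 for no effect and DMSO without agonist for full effect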
Target sequence (P51684 whole entry, looked up): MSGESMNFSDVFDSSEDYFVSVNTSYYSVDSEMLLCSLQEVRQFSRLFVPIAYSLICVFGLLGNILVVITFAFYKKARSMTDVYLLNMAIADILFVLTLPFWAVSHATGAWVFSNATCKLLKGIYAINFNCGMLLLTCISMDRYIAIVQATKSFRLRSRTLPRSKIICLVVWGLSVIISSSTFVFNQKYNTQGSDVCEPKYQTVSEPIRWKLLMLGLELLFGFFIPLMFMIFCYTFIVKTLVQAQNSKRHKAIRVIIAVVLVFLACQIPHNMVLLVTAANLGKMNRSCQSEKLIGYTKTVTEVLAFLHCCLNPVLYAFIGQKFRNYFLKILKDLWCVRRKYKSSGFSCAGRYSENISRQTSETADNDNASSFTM
Starred values were filed as active, the others as inactive; · = not tested or not shown. An excerpt weighted towards active compounds, which were near 1.5% of everything screened.

SMILES	CXCR6 inh	APJ ag	APJ antag	EBI2 block	CCR6 antagonist
Cc1cc(C)c2c(=N)c3ccccc3n(CCCCCCCCn3c4ccccc4c(=N)c4c(C)cc(C)nc43)c2n1	39.9*	·	·	14.2	106.5*
CC(C)(C)c1cnnn1-c1ccc(C(=O)CCl)cc1	12.4	-3.8	19.5	7.8	64.6*
Cc1ccc(S(=O)(=O)Nc2cccc3ncccc23)cc1	3.1	-4.2	-17.1	7.2	4.6
Cc1ccc(C(=O)c2c(C)oc3c2C(=O)C(=O)c2ccccc2-3)cc1	32.4	13.6*	-23.2	-21.6	71.6*
CN(C)CCCN(C(=O)CCc1ccccc1)c1nc2ccc(Br)cc2s1	-5.2	5.0	11.0	-15.8	52.8*
COC(=O)c1ccc2c(=O)n(CCCCCC(=O)N3CCN(c4ccccc4)CC3)c(=O)[nH]c2c1	1.7	38.2*	-34.2	-20.3	-10.2
Cc1ccc2cccc(OC(=O)c3ccc4c(c3)OCCO4)c2n1	35.0	-4.1	26.2	-13.0	52.2*
COc1cc(/C=C2\SC(=S)N(NC(=O)c3ccncc3)C2=O)ccc1O	33.7	-6.2	34.4	13.1	53.1*
COc1cccc(C(C(=O)NC2CCCCC2)N(C(=O)Cc2cccs2)c2ccc(-n3cnnn3)c(OC)c2)c1 (configuration not stated)	6.2	-3.4	5.8	10.4	2.2
O=C(N/N=C/c1ccncc1)C1CC1(c1ccccc1)c1ccccc1 (configuration not stated)	6.4	0.8	7.6	1.0	10.6
COC(=O)c1ccc(-c2nn(C)c(=O)c3ccccc23)cc1	1.1	-2.8	-53.0	-2.3	8.1
N#Cc1ccc(-c2cccnc2)nc1SCC(=O)c1ccccc1	6.7	0.1	-21.0	39.6*	10.3
CCOC(=O)c1ccc(S(=O)(=O)N2CCN(CC(O)COc3ccc(C#N)cc3)CC2)cc1 (configuration not stated)	-5.8	0.4	-3.4	49.7*	14.9
Cc1ccc(OCC(=O)N(C)C2CCCCC2)c([N+](=O)[O-])n1	0.6	-1.8	-5.5	-0.3	2.1
CCOC(=O)c1ccc(S(=O)(=O)N2CCN(CCC#N)CC2)cc1	-8.9	-3.8	-43.7	-11.9	0.9
O=C(NCc1cccnc1)OC1CC2CC1[C@H]1CCCCN1C2=O (some centres not stated)	-3.4	·	·	-13.8	·
CN[C@@H](C)C(=O)NC[C@H]1O[C@@H](n2cnc3c(N)ncnc32)[C@H](O)[C@@H]1O	4.0	·	·	0.3	17.0
CCCOc1ccc(C(=O)N/N=C/c2c[nH]c3ccc(Br)cc23)cc1	-9.7	-3.8	-10.8	1.0	-18.0
O=C(c1ccc(F)cc1)C(C(=O)N1CCCCC1)n1ccccc1=O (configuration not stated)	1.4	-2.6	10.4	-0.6	1.1
CCC1CCCCN1C(=O)CCNS(=O)(=O)c1ccc2c(c1)oc(=O)n2C (configuration not stated)	-5.7	-2.8	24.3	-5.6	6.8
COc1cc2cc(C(=O)N3CCN(c4ccccc4OC)CC3)[nH]c2cc1OC	-2.9	-0.8	-3.3	5.8	12.5
CC(C)(C)OC(=O)N1CCC(C(=O)NCC2CCCO2)CC1 (configuration not stated)	5.6	-1.5	10.2	-8.1	2.1
Fc1ccc(COc2ccc(Br)cc2CNCc2ccncc2)cc1	0.0	0.2	0.7	13.8	1.5
Cc1oc2c(c1C(=O)c1ccc(Cl)cc1)C(=O)C(=O)c1ccccc1-2	25.2	·	·	-9.3	43.4
COc1ccc(-c2noc(CNS(=O)(=O)c3ccc(NC(C)=O)cc3)n2)cc1OC	-2.5	-1.5	6.9	-9.0	-2.3
SMILES	CXCR6 inh	APJ ag	APJ antag	EBI2 block	CCR6 antagonist
O=C(CSCc1ccc(Cl)cc1)Nc1ccc(-c2nnc(-c3ccccc3)o2)cc1	-16.7	1.0	45.1*	-19.2	-13.7
Cc1ccccc1N=Nc1ccc(O)c2ncccc12	14.0	·	·	7.6	47.9
CS(=O)(=O)c1ccc(S(=O)CC(=O)OCc2ccccc2)c([N+](=O)[O-])c1 (configuration not stated)	51.5*	·	·	41.5*	·
CCOc1cc(CNCc2ccncc2)cc(Br)c1OCc1ccc(F)cc1	-1.2	2.0	8.6	58.5*	8.0
CC1CCc2c(sc(NC(=O)c3ccc(-c4ccccc4[N+](=O)[O-])o3)c2C#N)C1 (configuration not stated)	33.3	-7.0	24.0	28.2	58.2*
C[C@@H](C(=O)NC1CCN(Cc2ccccc2)CC1)N1C(=O)N2CCc3c([nH]c4ccccc34)[C@@]2(C)C1=O	-3.6	5.2	1.3	-4.2	-0.8
CCN(C(=O)COC(=O)CCOc1cc(C)ccc1C)c1c(N)n(Cc2ccccc2)c(=O)[nH]c1=O	-2.1	·	·	1.8	-0.2
Cc1cccc(C)c1NC(=O)c1nc(S(=O)(=O)Cc2ccccc2)ncc1Cl	54.5*	-8.5	-4.2	29.5	55.2*
CN(CCO)c1ccc(C=NNc2ccc([N+](=O)[O-])cc2S(=O)(=O)Nc2ccccc2C(=O)O)cc1	39.3	-10.7	0.8	8.6	62.5*
Cc1cccc(N2CCN(C(=O)c3cc4cc(F)ccc4[nH]3)CC2)c1C	13.5	-2.0	-5.1	91.7*	-1.2
CCOc1ccc(S(=O)(=O)N(C)CC(=O)NCc2ccccn2)cc1Cl	9.4	-3.0	8.2	-1.2	-6.4
Cc1cc(/C=N/n2c(COc3ccccc3C)nc3ccccc3c2=O)c(O)c([N+](=O)[O-])c1	17.8	-5.2	25.5	20.6	58.5*
COc1cc(-c2nc(-c3ccccc3)c(-c3cc([N+](=O)[O-])ccc3C)[nH]2)cc(OC)c1OC	49.4*	-4.7	28.9	37.6*	14.1
CCC(=O)c1ccc(N2CCN(C(=O)c3ccc(Br)cc3)CC2)c(F)c1	0.1	-0.1	-15.0	56.7*	5.2
COc1ccc(OC)c(-n2c(-c3ccc(O)cc3O)n[nH]c2=S)c1	5.4	1.7	-4.7	3.4	5.2
C[C@@H]1CN([C@@H](C)CO)C(=O)c2cccc(NC(=O)C3CCCCC3)c2O[C@@H]1CN(C)C(=O)NC1CCCCC1	6.0	-3.4	-2.9	4.1	6.1
CN(C)c1ccc(/C=C/c2ccc3c4ccccc4ccc3[n+]2-c2ccccc2)cc1	62.3*	·	·	45.5*	83.2*
N#C/C(=C(/O)CCl)c1nc2ccccc2[nH]1	27.8	-6.7	52.7*	-6.6	16.2
COc1ccccc1CN(CC(=O)NCc1ccco1)C(=O)CNS(=O)(=O)c1ccccc1	-4.8	-4.0	8.0	3.2	60.8*
O=C1S/C(=C\c2ccc(N3CCOCC3)o2)C(=O)N1Cc1ccc(F)cc1	13.2	-5.3	23.3	47.4*	29.6
O=C(O)c1cc(N2C(=O)C3C4C=CC(C4)C3C2=O)ccc1N1CCOCC1 (configuration not stated)	-2.6	-1.2	-3.8	-2.9	-1.7
O=C(NC1CCCC1)c1cccc(S(=O)(=O)N2CCOCC2)c1	-4.7	-4.2	12.5	-5.4	7.7
O=C(CSc1ccc(Br)cc1)N1CCOCC1	0.7	1.4	3.9	11.9	-0.3
COC(=O)C1CN(S(=O)(=O)c2ccc(C)cc2)CCN1S(=O)(=O)c1ccc(C)cc1 (configuration not stated)	1.9	-3.2	12.3	54.6*	8.0
